Source: PMC4145632 (ACS Chemical Biology, 2014)

Key:
HeLa (HPV18 integrated) = experiment: p53 level Western blot in HeLa cells; assay type: cell-based, human; details: 48 h, compound 1–10 μM
How it was run: (§1)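 Cells plated, then dosed next day with increasing concentrations of test compound in DMSO, or DMSO control, for 48 h. HCT116 (colon, wild-type p53) got the same concentrations as SiHa/HeLa. Cells washed twice, lysed in RIPA buffer with protease inhibitors, and protein normalised by BCA. Lysates run on SDS-PAGE, transferred to PVDF and probed with anti-p53 antibody.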

SiHa (HPV16 integrated) = experiment: p53 level Western blot in SiHa cells; assay type: cell-based, human; details: 48 h, compound 1–10 μM
How it was run: as §1

HCT116 cells [1] = experiment: p53 level Western blot in HCT116 cells; assay type: cell-based, human
How it was run: as §1

HeLa cells = experiment: Cell proliferation in HeLa cells; assay type: cell-based, human; details: data not shown
PA-1 cells = experiment: p53 level Western blot in PA-1 cells; assay type: cell-based, human; details: PA-1, Western blot of remaining cells after treatment
How it was run: (§2)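 PA-1 and PA-1/HPV16 E6 cells treated with test compound at the same concentrations used for the resazurin viability test. Remaining cells washed, lysed in RIPA buffer with protease inhibitors and protein normalised by BCA. Lysates resolved by SDS-PAGE, transferred to PVDF and immunoblotted for p53.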

[2] = Resazurin cell viability, PA-1/E6 cells; assay type: cell-based, human; details: human, PA-1/E6 cells (PA-1 cells stably transfected with E6)
How it was run: (§3)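 Cells plated on day 1; test compound in DMSO, or DMSO, added on day 2. Puromycin as control. Flavonoid compounds and puromycin incubated 24 h. Resazurin then added to 5 μM final for 1 h; resorufin fluorescence read at 590 nm as a surrogate for viability. Cells: HCT116, parental PA-1 (human ovarian teratocarcinoma) or PA-1 stably transfected with HPV16 E6.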

PA-1/E6 cells [3] = experiment: Resazurin cell viability, PA-1/E6 cells; assay type: cell-based, human; details: PA-1/E6, 24 h
How it was run: as §3

E6–E6AP interaction = E6–E6AP interaction (Human papillomavirus type 16, UniProt P03126); experiment: ELISA-based E6–E6AP association assay; assay type: binding, HPV16; details: E6M-GST / MBP-E6AP association
E6–E6AP interaction, sequence (P03126 whole entry): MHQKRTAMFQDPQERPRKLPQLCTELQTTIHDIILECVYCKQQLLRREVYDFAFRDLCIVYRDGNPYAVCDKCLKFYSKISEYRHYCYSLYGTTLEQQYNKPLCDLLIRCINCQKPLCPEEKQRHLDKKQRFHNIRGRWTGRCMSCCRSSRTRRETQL
E6–E6AP interaction, sequence (Q05086 363-440, further chain): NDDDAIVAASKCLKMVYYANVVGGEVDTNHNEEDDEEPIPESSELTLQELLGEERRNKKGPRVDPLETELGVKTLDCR

E6M = experiment: Fluorescent E6 thermal stability assay; assay type: binding, HPV16; details: E6M melting curve 20-80 °C, 4 µM E6M, 10 µM compound
How it was run: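 Full-length untagged E6M: bacterially expressed 6xHis-SUMO fusion, SUMO-protease cleaved, SUMO removed on Ni-NTA. E6M mixed in buffer with SYPRO orange and test compound in DMSO, or DMSO control. Controls: protein only, compound only. Heated 20–80 °C in a real-time PCR instrument; fluorescence at 580 nm (dye bound to protein) read against temperature. Run in replicate.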

PA-1/E6 cells [4] = experiment: p53 level Western blot in PA-1/E6 cells; assay type: cell-based, human; details: PA-1/E6, Western blot of remaining cells after treatment
How it was run: as §2

SiHa cells = experiment: Cell proliferation in SiHa cells; assay type: cell-based, human; details: data not shown
HCT116 cells [5] = experiment: MTS cytotoxicity assay in HCT116 cells; assay type: cell-based, human; details: HCT116, 48 h, all concentrations tested 1.6–25 μM
PA-1 parental cells = experiment: Resazurin cell viability, PA-1 parental cells; assay type: cell-based, human; details: 24 h
How it was run: as §3

HCT116 cells [6] = experiment: Resazurin cell viability, HCT116 cells; assay type: cell-based, human; details: HCT116, 24 h
How it was run: as §3

HPV-positive cell lines [7] = details: cited from earlier work
HPV-positive cell lines [8] = details: HPV-positive cell lines ref 33; cited from earlier work
[9] = HCT116, same concentrations as viability test (Figure 6B)

## O=c1c(O)c(-c2ccc(O)c(O)c2)oc2c(O)c(O)cc(O)c12 [Gossypetin]
HeLa (HPV18 integrated)
  p53 levels: significant increase in p53 levels
SiHa (HPV16 integrated)
  p53 levels: significant increase in p53 levels
HCT116 cells [1]; [9]
  p53 levels: unchanged
HeLa cells
  Inhibition of cell proliferation: did not observe an inhibition of cell proliferation
PA-1 cells
  p53 levels: unchanged
[2]
  viability at 24 h: > 50%
PA-1/E6 cells [3]
  Cell viability (resazurin): sensitive
E6–E6AP interaction
  ELISA IC50 (stated in words): sub-micromolar
E6M
  Thermal Stability: stabilizes E6M
PA-1/E6 cells [4]
  p53 levels: concentration dependent increase
SiHa cells
  Inhibition of cell proliferation: did not observe an inhibition of cell proliferation
HCT116 cells [5]
  Toxicity (MTS): not toxic

## COc1ccc(C[C@H](N)C(=O)N[C@H]2[C@@H](O)[C@H](n3cnc4c(N(C)C)ncnc43)O[C@@H]2CO)cc1 [Puromycin, reference compound]
PA-1 parental cells
  Cell viability (resazurin): equally cytotoxic
PA-1/E6 cells [3]
  Cell viability (resazurin): equally cytotoxic
HCT116 cells [6]
  Cell viability (resazurin): equally cytotoxic

## O=c1cc(-c2ccccc2)oc2cc(O)c(O)c(O)c12 [baicalein]
HCT116 cells [1]; [9]
  p53 levels: unchanged
HeLa cells
  Inhibition of cell proliferation: did not observe an inhibition of cell proliferation
PA-1 cells
  p53 levels: unchanged
[2]
  viability at 24 h: > 50%
PA-1/E6 cells [3]
  Cell viability (resazurin): sensitive
E6–E6AP interaction
  ELISA IC50 (stated in words): sub-micromolar
PA-1/E6 cells [4]
  p53 levels: concentration dependent increase
SiHa cells
  Inhibition of cell proliferation: did not observe an inhibition of cell proliferation

## CC[n+]1c(-c2ccccc2)c2cc(N)ccc2c2ccc(N)cc21 [ethidium bromide, Ethidium bromide, reference compound]
HCT116 cells [1]; HCT116 (HPV-negative, wild-type p53), 48 h, Western blot
  p53 levels: effectively stabilized p53

## O=c1cc(-c2ccc(O)c(O)c2)oc2cc(O)cc(O)c12 [luteolin]
HPV-positive cell lines [7]
  Viability of HPV-positive cell lines: decreased viability
HPV-positive cell lines [8]
  p53 and p21Cip1/Waf1 protein: increase in p53 and p21^Cip1/Waf1 protein
